The source made the active and inactive calls. The rule behind the calls is not given here. Non-standard residues stand in square brackets, D forms with d. Residues, ends and D or L forms follow the SMILES beside them. *: point of attachment. Propanoyl(3-cHex) = O=C(CCC1CCCCC1)*; Dab = NCC[C@H](N)C(=O)O
What was measured:
Mus musculus [1] = assay: Suppression of appetite in ddY mouse assessed as decrease in body weight gain at 200 nmol administered intranasally as single dose on day 0; assay type: functional, organism-based; settings: route nas
Summary of the method: (§1)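 Single i.n. dose (200 nmol) or saline vehicle given on day 0; mice housed individually, with body weight, food and water consumed recorded daily. N = 8 per group, mean ± SD; two-way repeated measures ANOVA followed by Tukey–Kramer test.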

Mus musculus [2] = assay: Suppression of appetite in ddY mouse assessed as decrease in food consumption at 200 nmol administered intranasally as single dose on day 0 and measured on day 1; assay type: functional, organism-based; settings: route nas, time 1.0 day; summary of the method: as §1
Mus musculus [3] = assay: Effect on water intake in ddY mouse at 200 nmol administered intranasally as single dose on day 0 and measured for 3 days; assay type: functional; settings: route nas, time 3.0 day; summary of the method: as §1
Mus musculus [4] = assay: Suppression of appetite in ddY mouse assessed as body weight at 200 nmol administered intranasally on days 0 to 2 and measured for 3 days relative to day 0; assay type: functional; settings: route nas, time 3 day
Summary of the method: (§2)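 Daily i.n. dosing (200 nmol) or saline vehicle on days 0–2 in individually housed mice; body weight (relative to day 0), daily food intake and water intake recorded daily. N = 8, mean ± SD; two-way repeated measures ANOVA with Tukey–Kramer test.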

Mus musculus [5] = assay: Suppression of appetite in ddY mouse assessed as decrease in daily food intake at 200 nmol administered intranasally on day 0 to 2 and measured on days 1 to 3; assay type: functional, organism-based; settings: route nas, time 3.0 day; summary of the method: as §2
Mus musculus [6] = assay: Increase in water intake in ddY mouse at 200 nmol administered intranasally on days 0 to 2 and measured on days 4 to 5; assay type: functional; settings: route nas, time 4-5 day; summary of the method: as §2
Mus musculus [7] = assay: Induction of anxiety-like behaviour in ddY mouse assessed as decrease in inner ratio at 200 nmol administered intranasally and measured after 45 mins by open field test; assay type: functional; settings: route nas
Summary of the method: (§3)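 Open field (40 × 40 × 50 cm) with video tracking at 45 min and 24 h after i.n. dosing (200 nmol); total distance, cumulative grooming time, and inner ratio (% time in central 20 × 20 cm zone) scored. N = 8, mean ± SD; two-way repeated measures ANOVA, Tukey–Kramer.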

Mus musculus [8] = assay: Induction of stress related behaviour in ddY mouse assessed as increase in cumulative grooming time at 200 nmol administered intranasally and measured after 45 mins by open field test; assay type: functional; settings: route nas; summary of the method: as §3
Mus musculus [9] = assay: Effect on total distance travelled in ddY mouse at 200 nmol administered intranasally and measured after 45 mins by open field test; assay type: functional; settings: route nas; summary of the method: as §3
Mus musculus [10] = assay: Induction of anxiety-like behaviour in ddY mouse assessed as decrease in inner ratio at 200 nmol administered intranasally and measured after 24 hrs by open field test; assay type: functional; settings: route nas; summary of the method: as §3
Mus musculus [11] = assay: Induction of stress related behaviour in ddY mouse assessed as increase in cumulative grooming time at 200 nmol administered intranasally and measured after 24 hrs by open field test; assay type: functional; settings: route nas; summary of the method: as §3
Mus musculus [12] = assay: Induction of anxiety-like behaviour in ddY mouse assessed as decrease in inner ratio at 200 nmol administered intranasally and measured after 3 hrs by open field test; assay type: functional; settings: route nas
Mus musculus [13] = assay: Induction of stress related behaviour in ddY mouse assessed as increase in cumulative grooming time at 200 nmol administered intranasally and measured after 3 hrs by open field test; assay type: functional; settings: route nas
Mus musculus [14] = assay: Effect on total distance travelled in ddY mouse at 200 nmol administered intranasally and measured after 3 hrs by open field test; assay type: functional; settings: route nas
Mus musculus [15] = assay: Suppression of plasma prolactin level in C57BL/6J mouse assessed as prolactin level at 20 nmol administered intranasally by ELISA (reference value: 0.45 +/-0.14 ng/ml); assay type: functional; settings: route nas
Mus musculus [16] = assay: Suppression of restrain stress-induced plasma prolactin level in C57BL/6J mouse assessed as prolactin level at 20 nmol administered intranasally followed by exposure to restraint stress for 40 mins by ELISA (reference value: 2.04 +/-0.95 ng/ml); assay type: functional; settings: route nas
Mus musculus [17] = assay: Suppression of restrain stress-induced plasma prolactin level in C57BL/6J mouse at 200 nmol administered intranasally followed by exposure to restraint stress for 40 mins by ELISA; assay type: functional, organism-based; settings: route nas
Mus musculus [18] = assay: Suppression of restrain stress-induced plasma prolactin level in C57BL/6J mouse at 20 nmol administered intranasally and 50 mins later exposure to restraint stress for 40 mins by ELISA; assay type: functional, organism-based; settings: route nas, time 90.0 min

Structure (SMILES): CC(C)C[C@H](NC(=O)CCC1CCCCC1)C(=O)N[C@@H](CC(C)C)C(=O)N[C@@H](CCN)C(=O)N1CCC[C@H]1C(=O)N[C@@H](CCCNC(=N)N)C(=O)N[C@@H](CC(N)=O)C(N)=O ({Propanoyl(3-cHex)}-LL[Dab]PRN-NH2)
- inhibition (Mus musculus [1]): Active
- inhibition (Mus musculus [2]): Active
- Activity (Mus musculus [3]): inactive
- Activity (Mus musculus [4]): <100%
- inhibition (Mus musculus [5]): Active
- Activity (Mus musculus [6]): Active
- Activity (Mus musculus [7]): Active
- Activity (Mus musculus [8]): Active
- Activity (Mus musculus [9]): inactive
- Activity (Mus musculus [10]): inactive
- Activity (Mus musculus [11]): inactive
- Activity (Mus musculus [12]): inactive
- Activity (Mus musculus [13]): inactive
- Activity (Mus musculus [14]): inactive
- Activity (Mus musculus [15]): <0.15 ng/mL
- Activity (Mus musculus [16]): 0.49 ng/mL
- inhibition (Mus musculus [17]): Active
- inhibition (Mus musculus [18]): inactive

Reference: ChEMBL document CHEMBL5344459, “Suppressive Effects of Neuromedin U Receptor 2-Selective Peptide Agonists on Appetite and Prolactin Secretion in Mice” (2024)
